The values that follow come from PubChem BioAssay.

The nature of experiment [1]: OD615 S. cerevisiae growth inhibition, permissive medium, pilot counter-assay, permissive growth control for S. cerevisiae lifespan shortening project (AID 705;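 active = growth inhibition above 25% in both replicates, a cutoff set 3 SD above the mean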). To be noted: OD615, 24 h, at 10 µM, stronger effect = higher value. An outline of the steps:
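System: S. cerevisiae with engineered DeaD lifespan system / Measured by: absorbance (optical density) at 615 nm / Read-out: reduction in yeast growth (OD615) / Times: 4 h cell pre-growth, 24 h exposure at 30 °C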

The nature of experiment [2]: Restrictive medium S. cerevisiae growth inhibition, OD615, pilot screen of yeast lifespan reduction project, restrictive growth control (AID 706;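 active = growth inhibition above a set limit, 3 SD over mean compound inhibition, in both replicates, cut at about 43% in these data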;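 also: modified DeaD lifespan yeast strain shifted to restrictive glucose medium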). To be noted: OD615, 48 h, at 10 µM, stronger effect = higher value. In short, it runs like this:
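System: Engineered S. cerevisiae DeaD strain | Buffer or medium: Glucose-based CSMM-D restrictive medium | Schedule: 4 h pre-incubation, 48 h exposure at 30 °C | Technique: Optical density at 615 nm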

Experiment [3] is described as follows: viability gain of MRP-1-high H69AR cells under doxorubicin, pilot screen, MRP-1 activator project, CellTiter-Glo, duplicate (AID 807;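 active = viability increase at or above a cutoff of the median across tested compounds plus 3 SD, cut at about 8.5% in these data, passing the limit was not always enough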;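 also: compound pretreatment 18-22 h then 72 h combined with doxorubicin; 0% = doxorubicin alone and 100% = vehicle without doxorubicin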). To be noted: H69AR viability with doxorubicin, CellTiter-Glo luminescence; at 10 µM; stronger effect = higher value. For orientation: Cellular ATP, detected with luciferase, serves as a proxy for viable cell number.
Experiment [4] can be described thus: growth suppression of beta-catenin knockout HCT116, pilot screen, human colon tumor cells (AID 823;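 active = cell viability at or below a set limit in both duplicate runs, the limit being the all-compound median minus 4 SD, cut at about 23% in these data, passing the limit was not always enough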;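 also: 0% = wells killed by 20 µM Hyamine and 100% = untreated DMSO cell wells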). To be noted: CellTiter-Glo, 60 h, at 10 µM, stronger effect = lower value.
A short description of experiment [5]: growth suppression of PTEN-deleted HCT116, pilot screen, cell-based, HCT116 clonal line, CellTiter-Glo (AID 824;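 active = viability at or below 27.92% in each of two runs, the all-compound median minus 4 SD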;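 also: 0% = 20 µM Hyamine control and 100% = vehicle cell control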). To be noted: 60 h, at 10 µM, stronger effect = lower value.
A short description of experiment [6]: inhibitors of the yeast RAM network, pilot screen, dse1pr::URA3 reporter, 5-FOA selection (AID 869).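 Also: 0% = DMSO wells with no growth and 100% = 10 µM 1-NA-PP1 with full growth; RAM network block rescues cells from 5-FOA so hits raise OD615 growth.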 To be noted: S. cerevisiae dse1pr::URA3 5-FOA growth, OD615, 2 d; at 10 µM; stronger effect = higher value; strain carries analog-sensitive mutant Cbk1 kinase.
Experiment [7] is described as follows: RAM signaling pathway blockade in yeast – S. cerevisiae, Pdr1DBD-CYC8 efflux-inhibited sensitized strain, primary screen (AID 1298;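 active = RAM network inhibition above 8.4% in each of two replicates, 3 SD over the compound average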;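 also: 0% = DMSO untreated cells without growth and 100% = 10 µM 1-NA-PP1 full growth; higher means more yeast growth rescued from 5-FOA killing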). To be noted: S. cerevisiae cbk1-as DSE1-URA3 strain, 5-FOA growth OD615, 2 d; at 50 µM; stronger effect = higher value.

A number with no mark means an inactive call. Results filed as inconclusive are left out. Activity calls are given as the source filed them.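 The calls were made as follows, unless noted: active = inhibition over a set limit, the all-compound mean plus 3 SD, in both replicate runs; inconclusive = over that limit in just one replicate run; inactive = at or under that limit in both runs.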

What is called viability is a read-out of living cells in per cent, often relative to untreated cells. As usually defined, the inhibition is the relative decrease from the control value, in per cent. Take `CCC(C)NC(=O)C1CN(S(=O)(=O)c2ccccc2)CCN1S(=O)(=O)c1ccccc1` (stereo unspecified): the growth inhibition in experiment [1] is 10.9%; in experiment [2], -6.21%. Besides, the viability increase in experiment [3] is -2.53%. The viability is 97.3% in experiment [4] and 92.9% in experiment [5]. Besides, the inhibition in experiment [6] was 0.14%. For the same compound, in experiment [7], the RAM network inhibition was 0.57%.

With `CC(=O)c1sc2ccccc2c1OC(=O)c1ccco1`, the growth inhibition in experiment [1] is -9.99%; in experiment [2], -11.4%. Also, the viability increase in experiment [3] was -4.46%. Besides, the viability in experiment [4] was 83%; in experiment [5], 85.3%. Further, the inhibition in experiment [6] is 0.39%. Further, the RAM network inhibition in experiment [7] is 1.97%.

With `O=C1CSC(=S)N1Cc1cccnc1`, the growth inhibition was -15.3% in experiment [1] and 16.2% in experiment [2]. Also, the viability increase in experiment [3] was -8.48%. Moreover, the viability was 8.06% (active) in experiment [4] and 9.45% (active) in experiment [5]. Besides, the inhibition in experiment [6] is 0.82%. The RAM network inhibition in experiment [7] was -0.15%.

`O=C(CCn1c(=O)sc2ccccc21)NCCN1CCOCC1`: the growth inhibition in experiment [1] was -3.08%; in experiment [2] it was -14.8%. Also, the viability increase in experiment [3] was -1.01%. Also, the viability in experiment [4] is 101%; in experiment [5] it was 106%. For the same compound, the inhibition in experiment [6] was 1.49%. In addition, the RAM network inhibition in experiment [7] was 1.56%.

Consider `COc1cccc(C2CC(=O)N3CN(c4ccccc4F)CSC3=C2C#N)c1` (stereo unspecified), for which the growth inhibition is 6.38% in experiment [1] and 2.71% in experiment [2]. Moreover, the viability increase in experiment [3] was -1.76%. For the same compound, the viability in experiment [4] is 102%; in experiment [5], 94.3%. In experiment [6], the inhibition is 2.96%. Further, the RAM network inhibition in experiment [7] is 5.8%.

Regarding `CN1C(=O)C(O)(CC(=O)c2cccnc2)c2ccccc21` (stereo unspecified), the growth inhibition was -7.06% in experiment [1] and -7.81% in experiment [2]. In addition, the viability increase in experiment [3] is -4.86%. Moreover, the viability in experiment [4] is 83%; in experiment [5], 85%. For the same compound, in experiment [6], the inhibition was 2.05%. Moreover, in experiment [7], the RAM network inhibition is 1.88%.

Take `COc1ccccc1NC(=O)CSc1nnc(-c2ccccn2)n1Cc1ccco1`: the growth inhibition in experiment [1] is -3.73%; in experiment [2], 13.1%. Further, the viability increase in experiment [3] was -3.83%. Moreover, the viability is 101% in experiment [4] and 96.8% in experiment [5]. For the same compound, in experiment [6], the inhibition is 1.23%. Moreover, in experiment [7], the RAM network inhibition was 2.52%.

As for `COc1c2c(nc3ccccc13)OC(C(C)(O)COC(C)=O)C2` (stereo unspecified), the growth inhibition in experiment [1] was -2.59%; in experiment [2], 5.38%. The viability increase in experiment [3] was -1.44%. The viability in experiment [4] is 98.6%; in experiment [5] it was 95.7%. Besides, the inhibition in experiment [6] is 0.275%. Further, the RAM network inhibition in experiment [7] was 1.41%.

`C=CCNc1nc2c(c(=O)[nH]c(=O)n2C)n1Cc1cccc(C)c1`: the growth inhibition is 2.89% in experiment [1] and 2.92% in experiment [2]. Moreover, the viability increase in experiment [3] was -1.47%. The viability in experiment [4] is 102%; in experiment [5], 87.5%. Further, the inhibition in experiment [6] was 2.04%. Further, in experiment [7], the RAM network inhibition is 5.89%.

As for `Cc1cc(C)nc(SCSc2nc(C)cc(C)n2)n1`, the growth inhibition in experiment [1] was 0.095%; in experiment [2], 5.64%. Further, the viability increase in experiment [3] is -2.17%. The viability is 104% in experiment [4] and 103% in experiment [5]. For the same compound, the inhibition in experiment [6] is 1.23%. In addition, in experiment [7], the RAM network inhibition was 5.29%.

As for `O=C(O)CCCCCN1C(=O)c2ccc(C(=O)O)cc2C1=O`, the growth inhibition in experiment [1] was -14.4%; in experiment [2], -10.8%. Further, the viability increase in experiment [3] was 1.08%. In addition, the viability was 103% in experiment [4] and 105% in experiment [5]. For the same compound, the inhibition in experiment [6] is 1.88%. Moreover, the RAM network inhibition in experiment [7] is 6.72%.

On to `O=C(O)c1ccc2c(c1)N(Cc1cccc(F)c1)C(=O)CS2`, for which the growth inhibition in experiment [1] is 2.4%; in experiment [2] it was -0.16%. The viability increase in experiment [3] is 0.93%. Moreover, the viability in experiment [4] and in experiment [5] was 102% throughout. Also, in experiment [6], the inhibition was 0.2%. Also, in experiment [7], the RAM network inhibition was 1.36%.

For `O=C(Cc1ccc2c(c1)OCCO2)c1c(O)cc(O)cc1O`, the values for the growth inhibition in experiment [1] and in experiment [2] were -12.3% and -4.45%, respectively. Besides, the viability increase in experiment [3] is -1.79%. For the same compound, the viability in experiment [4] was 96.1%; in experiment [5], 94%. In experiment [6], the inhibition was 3.34%. Further, the RAM network inhibition in experiment [7] is 6.58%.

Consider `COc1ccc(-c2nnc(NC(=O)c3ccccc3C)o2)cc1`, for which the results for the growth inhibition in experiment [1] and in experiment [2] were -8.78% and -11.7%, respectively. Besides, in experiment [3], the viability increase was -2.73%. The viability in experiment [4] was 27.6%; in experiment [5], 25.3% (active). Also, in experiment [6], the inhibition is 1.86%. In experiment [7], the RAM network inhibition was 0.11%.

Take `O=C(O)c1ccc(CSc2nnc(-c3ccco3)o2)cc1`: the values for the growth inhibition in experiment [1] and in experiment [2] were 7.71% and 9.04%, respectively. Further, in experiment [3], the viability increase was 0.19%. In addition, the viability in experiment [4] was 108%; in experiment [5] it was 96.6%. Further, the inhibition in experiment [6] is 0.595%. Also, the RAM network inhibition in experiment [7] was 3.22%.

For the compound `COc1ccc(C2CC(C(F)(F)F)n3nc(C(=O)O)c(Cl)c3N2)cc1OC` (stereo unspecified), the growth inhibition is -2.51% in experiment [1] and -1.92% in experiment [2]. Further, the viability increase in experiment [3] is 0.25%. In addition, the viability is 105% in experiment [4] and 97.6% in experiment [5]. The inhibition in experiment [6] was 0.77%. In experiment [7], the RAM network inhibition was 2.86%.

On to `CC(C)CC(NC(=O)c1ccco1)C(=O)Nc1ccc2c(c1)OCCO2` (stereo unspecified), for which the values for the growth inhibition in experiment [1] and in experiment [2] were 6.21% and 1.03%, respectively. Also, the viability increase in experiment [3] was -1.38%. The figures for the viability in experiment [4] and in experiment [5] were 104% and 105%, respectively. Moreover, the inhibition in experiment [6] is -0.32%. Moreover, the RAM network inhibition in experiment [7] is 1.72%.

As for `COc1ccc(-n2c(Cn3c(=O)sc4ccccc43)nnc2SCC(=O)N2CCCC2)cc1`, the growth inhibition is -1.82% in experiment [1] and 17.8% in experiment [2]. Besides, the viability increase in experiment [3] was 0.25%. The results for the viability in experiment [4] and in experiment [5] were 104% and 102%, respectively. Also, the inhibition in experiment [6] is 1.5%. In addition, in experiment [7], the RAM network inhibition is 3.39%.
